Experimental data: ChEMBL document CHEMBL3259540, “Design, synthesis and molecular docking studies of novel N-benzenesulfonyl-1,2,3,4-tetrahydroisoquinoline-based triazoles with potential anticancer activity” (Eur J Med Chem, 2014)

What was measured:
[1] = Cytotoxicity against human HuCCa1 cells after 48 hrs by MTT assay; format: functional, cell-based; conditions: HuCC-A1, 48 h
Method in brief: (§1)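 Adherent cells seeded at 10,000–20,000 per well and held 24 h at 37 °C in 5% CO2. Serial dilutions of compound were then added, with etoposide and/or doxorubicin as positive controls and DMSO as negative control. After 48 h of continuous exposure, survival was read by MTT. IC50 was the concentration giving 50% growth inhibition relative to the DMSO control.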

[2] = tested on: HepG2; experiment: Cytotoxicity against human HepG2 cells after 48 hrs by MTT assay; format: functional, cell-based; conditions: HepG2, 48 h; method in brief: as §1
[3] = Cytotoxicity against human MOLT3 cells after 48 hrs by XTT assay; conditions: MOLT-3, 48 h
[4] = tested on: Vero; experiment: Cytotoxicity against african green monkey Vero cells after 4 days by GFP detection method; format: cell-based; conditions: Chlorocebus sabaeus, 96 h
Method in brief: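 Cells at 3.3 × 10^4 cells/mL were added to compounds prediluted in 0.5% DMSO. Plates were incubated 4 days at 37 °C in 5% CO2, and GFP fluorescence was read from the plate bottom.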

[5] = tested on: A549; experiment: Cytotoxicity against human A549 cells after 48 hrs by MTT assay; format: functional, cell-based; conditions: A549, 48 h; method in brief: as §1
[6] = tested on: HepG2; experiment: Ratio of etoposide IC50 to compound IC50 for human HepG2 cells after 48 hrs by MTT assay; format: functional
[7] = tested on: HepG2; experiment: Ratio of doxorubicin IC50 to compound IC50 for human HepG2 cells after 48 hrs by MTT assay; format: functional

Compound | IC50 [1] | IC50 [2] | IC50 [3] | IC50 [4] | IC50 [5] | Ratio IC50 [6] | Ratio IC50 [7]
O=S(=O)(c1ccc(-n2cc(CO)nn2)cc1)N1CCc2ccccc2C1 | 51.4 µM | > 50 µg/mL | > 50 µg/mL | > 50 µg/mL | > 50 µg/mL | – | –
COC(=O)c1ccccc1OCc1cn(-c2ccc(S(=O)(=O)N3CCc4cc(OC)c(OC)cc4C3)cc2)nn1 | 4.79 µM | 3.37 µM | 11.7 µM | 2.82 µM | 8.43 µM | – | –
COc1cc2c(cc1OC)CN(S(=O)(=O)c1ccc(-n3cc(CO)nn3)cc1)CC2 | 72 µM | 31.8 µM | > 50 µg/mL | > 50 µg/mL | 41 µM | – | –
COc1cc2c(cc1OC)CN(S(=O)(=O)c1ccc(-n3cc(COc4ccc(C=O)cc4)nn3)cc1)CC2 | 31.1 µM | 12.5 µM | 34.1 µM | > 50 µg/mL | 31.8 µM | – | –
COc1cc2c(cc1OC)CN(S(=O)(=O)c1ccc(-n3cc(COc4ccc(C)cc4)nn3)cc1)CC2 | > 50 µg/mL | 0.56 µM | > 50 µg/mL | > 50 µg/mL | > 50 µg/mL | 53.9 | 1.4
COc1cc([C@@H]2c3cc4c(cc3[C@@H](O[C@@H]3O[C@@H]5CO[C@@H](C)O[C@H]5[C@H](O)[C@H]3O)[C@H]3COC(=O)[C@H]23)OCO4)cc(OC)c1O [ETOPOSIDE] | – | – | 0.051 µM | – | – | – | –
COc1cc2c(cc1OC)CN(S(=O)(=O)c1ccc(-n3cc(COc4ccc5ccccc5c4)nn3)cc1)CC2 | > 50 µg/mL | 1.26 µM | 36.4 µM | > 50 µg/mL | > 50 µg/mL | – | –
Cc1c2ccncc2c(C)c2c1[nH]c1ccccc12 [ELLIPTECINE] | – | – | – | 1.94 µM | – | – | –
CC(=O)c1ccccc1OCc1cn(-c2ccc(S(=O)(=O)N3CCc4ccccc4C3)cc2)nn1 | 30.2 µM | 19.1 µM | 21.9 µM | > 50 µg/mL | 14.9 µM | – | –
Cc1ccc(OCc2cn(-c3ccc(S(=O)(=O)N4CCc5ccccc5C4)cc3)nn2)cc1 | > 50 µg/mL | > 50 µg/mL | > 50 µg/mL | > 50 µg/mL | > 50 µg/mL | – | –
O=S(=O)(c1ccc(-n2cc(COc3ccc4ccccc4c3)nn2)cc1)N1CCc2ccccc2C1 | > 50 µg/mL | 60.5 µM | > 50 µg/mL | > 50 µg/mL | > 50 µg/mL | – | –
O=S(=O)(c1ccc(-n2cc(COc3ccccc3)nn2)cc1)N1CCc2ccccc2C1 | > 50 µg/mL | 6.5 µM | > 50 µg/mL | > 50 µg/mL | > 50 µg/mL | – | –
O=c1cc(OCc2cn(-c3ccc(S(=O)(=O)N4CCc5ccccc5C4)cc3)nn2)c2ccccc2o1 | 24.8 µM | > 50 µg/mL | 80.8 µM | 28.6 µM | 25.3 µM | – | –
COc1cccc2c1C(=O)c1c(O)c3c(c(O)c1C2=O)C[C@@](O)(C(=O)CO)C[C@@H]3O[C@H]1C[C@H](N)[C@H](O)[C@H](C)O1 [DOXORUBICIN] | 0.83 µM | – | – | – | – | – | –
COc1cc2c(cc1OC)CN(S(=O)(=O)c1ccc(-n3cc(COc4ccccc4C)nn3)cc1)CC2 | 39.7 µM | 1.48 µM | > 50 µg/mL | > 50 µg/mL | 27.2 µM | – | –
COc1cc2c(cc1OC)CN(S(=O)(=O)c1ccc(-n3cc(COc4ccc(C=O)cc4OC)nn3)cc1)CC2 | 40 µM | > 50 µg/mL | 5.5 µM | > 50 µg/mL | > 50 µg/mL | – | –
COC(=O)c1ccccc1OCc1cn(-c2ccc(S(=O)(=O)N3CCc4ccccc4C3)cc2)nn1 | 0.63 µM | 12.4 µM | 18.6 µM | 4.98 µM | 0.57 µM | – | –
Cc1ccccc1OCc1cn(-c2ccc(S(=O)(=O)N3CCc4ccccc4C3)cc2)nn1 | > 50 µg/mL | > 50 µg/mL | > 50 µg/mL | > 50 µg/mL | 66.3 µM | – | –
COc1cc2c(cc1OC)CN(S(=O)(=O)c1ccc(-n3cc(COc4cc(C=O)ccc4OC)nn3)cc1)CC2 | 76.2 µM | 41.4 µM | 5.82 µM | > 50 µg/mL | 31.9 µM | – | –
O=Cc1ccc(OCc2cn(-c3ccc(S(=O)(=O)N4CCc5ccccc5C4)cc3)nn2)cc1 | > 50 µg/mL | 5.27 µM | > 50 µg/mL | > 50 µg/mL | 59.1 µM | – | –
COc1cc2c(cc1OC)CN(S(=O)(=O)c1ccc(-n3cc(COc4ccc([N+](=O)[O-])cc4)nn3)cc1)CC2 | > 50 µg/mL | > 50 µg/mL | > 50 µg/mL | > 50 µg/mL | > 50 µg/mL | – | –
COc1cc2c(cc1OC)CN(S(=O)(=O)c1ccc(-n3cc(COc4ccccc4C(C)=O)nn3)cc1)CC2 | > 50 µg/mL | > 50 µg/mL | > 50 µg/mL | 37.2 µM | > 50 µg/mL | – | –
COc1cc2c(cc1OC)CN(S(=O)(=O)c1ccc(-n3cc(COc4ccccc4)nn3)cc1)CC2 | > 50 µg/mL | 2.57 µM | > 50 µg/mL | > 50 µg/mL | > 50 µg/mL | – | –
